hERG protect – hERG (human) protection from proarrhythmic block. Q12809. CHO-hERG, FluxOR thallium flux, dofetilide IC70 present. activation (rescue from dofetilide block), less the hit threshold, % at 10 µM. 310,000 compounds, 0.51% hits. AID 1511;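 active means activation above the mean of controls blocked by dofetilide plus 5 SD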;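 further: thallium influx through hERG after potassium depolarization seen as dye fluorescence rise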
Mot1-301 SUMO – SUMOylation pathway inhibition by Mot1-301 growth rescue | S. cerevisiae Mot1-301 growth rescue, ATP luminescence, 38.5C; percent above DMSO median, 100 means doubled | growth rescue, % at 18.8 µM | 320,000 compounds, 1% hits | AID 2716;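 active means every valid replicate shows activation above 250% relative to neutral control wells; inactive means the rest, any valid replicate at or below 250%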
KCNQ1 pot – human KCNQ1 channel potentiation or activation | P51787 | CHO-K1 KCNQ1, thallium flux FluxOR fluorescence; hits give high values | B-score at 10 µM | 310,000 compounds, 0.35% hits;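 active means fluorescence ratio B-score, a plate-corrected score, at least three library SD, with initial intensity B-score within 5 SD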
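Doses: Single concentration per compound, DMSO matched to controls | Test system: KCNQ1-transfected CHO-K1 cells | Timing: 90 min dye loading and 20 min compound exposure, both at room temperature | Measured by: Kinetic FluxOR thallium fluorescence, 10-s 1-Hz baseline, 110-s post-stimulus read | Medium: Assay buffer with matched DMSO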
AI-2 QS mod – Vibrio harveyi AI-2 quorum sensing modulation; Vibrio harveyi JMH597 AI-2 luminescence/OD600 ratio, 9 h; hits give low values; strain lacks LuxN and CqsS sensors; 0 = neutral-control median; activity change, % at 7.5 µM; 300,000 compounds, 0.4% hits; in the data active means activity change below about -75%, passing the limit was not always enough; inconclusive means no clear call, values can overlap the other calls;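 further: luminescence divided by OD600 gain over 9 h not by final OD600 alone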
KCNQ1 block – human KCNQ1 channel inhibition. 310,000 compounds, 1.3% hits. B-score at 10 µM. P51787. CHO-K1 KCNQ1, FluxOR thallium flux fluorescence; hits give high values. AID 2642;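 active means compounds whose thallium flux B-score, printed positive for inhibition, exceeds three library SD while starting fluorescence stays within three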;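 further: channel opened by potassium depolarization with thallium stimulus after 20 min compound exposure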
KCC2 mod – KCC2 (human) Cl- transport modulation; Q9H2X9; KCC2 cells, thallium flux FluoZin-2 fluorescence; B-score of Tl+ flux slope (higher = more flux/activation; lower = inhibition) at 10 µM; 190,000 compounds, 2.2% hits; AID 1456;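 active means thallium flux slope and its plate-corrected score both differing from the plate sample mean at a set confidence after two filtering rounds, in either direction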;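 further: slope of fluorescence scaled to starting intensity during 10 to 20 s after thallium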
KCC2 secondary – confirmation of human KCC2 transport modulators. shares compounds with KCC2 mod. HEK293-KCC2, thallium flux, FluoZin2 fluorescence; hits give high values. normalised thallium flux (F/F0 slope) at 10 µM. 3,700 compounds, 15% hits;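 active means thallium flux slope above the same plate's solvent-only control mean plus 3 SD; inconclusive means the two replicate wells disagree; inactive means no significant difference from solvent-only control wells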
KCC2 bumet counter – thallium flux despite bumetanide block in KCC2 cells, secondary assay 3; HEK293-KCC2 + bumetanide/ouabain, thallium flux FluoZin2; hits give high values; 3,700 compounds, 49% hits; shares compounds with KCC2 mod; AID 1714; normalized thallium flux at 10 µM;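 active means thallium entry rate above the same plate's blocked-transporter control wells by more than 3 SD; inconclusive means the two repeat wells disagree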;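 further: raw slope of fluorescence over initial fluorescence between 10 and 20 s after thallium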
KCC2 sec2 – KCC2 (human) modulation, second secondary assay | shares compounds with KCC2 mod | HEK293-KCC2, thallium flux FluoZin2 fluorescence; actives lie on both sides; F/F0 rise rate, 10–20 s post-thallium | normalized thallium flux at 10 µM | 3,700 compounds, 23% hits | AID 1715;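 active means thallium flux slope more than 3 SD above or below the plate's solvent-only control mean, mostly below; inconclusive means the two repeat wells disagreed; inactive means no significant shift from solvent-only controls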
HEK293 Tl flux – acts in parental HEK cells, KCC2 counter-screen | 3,700 compounds, 46% hits | thallium flux rate (normalised fluorescence) at 10 µM | HEK293 parental cells, thallium flux FluoZin2, ouabain; baseline-ratio fluorescence slope, 10–20 s after thallium | shares compounds with KCC2 mod | AID 1716;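 active means thallium flux rate significantly above the same plate's solvent-only control wells, beyond their mean plus 3 SD; inconclusive means the two replicate wells gave conflicting results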
KCC2 ouabain – modulates human KCC2 on retest with ouabain; raw Tl+ flux slope (below DMSO = inhibition, above = activation) at 10 µM; shares compounds with KCC2 mod; 3,700 compounds, 48% hits; HEK293-KCC2, thallium flux FluoZin2 fluorescence; bidirectional: low = inhibitor, high = activator;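 active means thallium flux slope beyond 3 SD from same-plate DMSO control mean in most replicates, usually higher, sometimes lower; inconclusive means repeat tests gave conflicting results; inactive means no significant difference from controls in most replicates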;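 further: slope of initial-normalized fluorescence between seconds 10 and 20 after thallium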
HEK counter2 – counter-screen for KCC2 modulators: effect in parental HEK293 cells; shares compounds with KCC2 mod; thallium flux FluoZin-2 fluorescence slope; thallium flux slope at 10 µM; 3,700 compounds, 33% hits; AID 1718;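 active means thallium flux slope above the same plate's solvent-control mean plus 3 SD in both duplicate wells; inconclusive means duplicate wells that disagreed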;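 further: run without ouabain in cells lacking the KCC2 cotransporter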
A number is an active result; i = inactive; ? = inconclusive; nt = no result given. The list is not random: actives were taken first. Their share in the collection is about 4.2%.

SMILES | hERG protect | Mot1-301 SUMO | KCNQ1 pot | AI-2 QS mod | KCNQ1 block | KCC2 mod | KCC2 secondary | KCC2 bumet counter | KCC2 sec2 | HEK293 Tl flux | KCC2 ouabain | HEK counter2
CC(C)c1csc(CN2CCC(n3nccc3NC(=O)Cc3ccccc3)CC2)n1 | i | i | i | i | i | nt | nt | nt | nt | nt | nt | nt
CC(C)c1ccc(S(=O)(=O)N(C)C2(C)CCS(=O)(=O)C2)cc1 (configuration not stated) | i | i | i | i | i | nt | nt | nt | nt | nt | nt | nt
Cc1ccc(S(=O)(=O)N2CCCCC2)cc1NC(=O)Cn1ncc(Cl)c(Cl)c1=O | nt | i | nt | nt | nt | nt | nt | nt | nt | nt | nt | nt
OCc1ccccc1CNCc1ccccc1 | i | i | i | i | i | nt | i | i | i | i | i | i
CSc1ccccc1NC(=O)c1ccccc1C | i | nt | i | i | i | i | nt | nt | nt | nt | nt | nt
CC1(C)CC(=O)C(C(=O)CCCCC(=O)C2C(=O)CC(C)(C)CC2=O)C(=O)C1 | i | i | i | i | i | 4.4 | i | i | i | i | i | i
O=C(COC(=O)C1C2CC3OC(=O)C1C3C2)Nc1cccc(Cl)c1 (configuration not stated) | i | i | i | nt | i | nt | nt | nt | nt | nt | nt | nt
CC(=O)c1cccc(NC(=O)CSc2n[nH]c(=O)n2C2CC2)c1 | nt | i | nt | nt | nt | nt | nt | nt | nt | nt | nt | nt
COc1ccccc1C(=O)Nc1ccc2c(c1)nc(CN1CCCCC1)n2C | i | i | i | i | i | i | nt | nt | nt | nt | nt | nt
C=CCNC(=S)NNC(=O)c1ccc([N+](=O)[O-])cc1 | i | i | i | i | i | i | nt | nt | nt | nt | nt | nt
O=C(NC(=S)NCc1cccnc1)c1cc2ccccc2o1 | i | i | i | i | i | 42 | 0.03 | 0.088 | 0.049 | 0.049 | 0.053 | 0.048
CCOc1ccccc1CN1CCN(Cc2ccc3cc(F)ccc3n2)CC1CCO (configuration not stated) | i | i | i | i | i | nt | nt | nt | nt | nt | nt | nt
COc1ccc(N2CC(C(=O)Nc3ccccc3N3CCCC3)CC2=O)c(OC)c1 (configuration not stated) | i | i | i | i | i | nt | nt | nt | nt | nt | nt | nt
Cc1[nH]c(=O)[nH]c(=O)c1NS(=O)(=O)c1ccc2c(c1)CCCC2 | i | i | i | i | i | i | nt | nt | nt | nt | nt | nt
Cn1c(=O)c2ccccc2n(CC(=O)N2CCCc3ccccc32)c1=O | i | i | i | i | i | nt | nt | nt | nt | nt | nt | nt
C=CCOc1cccc(/C=C2\C(=O)N(Cc3ccc(C)cc3)C(C)=C2C(=O)OC)c1 | i | i | i | i | i | i | nt | nt | nt | nt | nt | nt
S=c1[nH]nc(-c2ccco2)n1/N=C/c1cccc(Cl)c1 | i | i | i | i | i | 9.19 | i | 0.0139 | i | 0.0123 | 0.0219 | 0.0155
CC(C)CN1C(=O)/C(=C/c2ccco2)NC1=S | i | i | i | i | i | 53 | i | 0.015 | i | 0.058 | 0.034 | 0.018
Cc1cccc(/C=N/n2c(-c3ccco3)n[nH]c2=S)c1 | i | i | i | i | i | 17.5 | 0.0118 | 0.068 | i | 0.0164 | 0.0404 | 0.0113
COc1ccc(-c2nnc(SCc3ccc(C(=O)O)cc3)n2C)cc1OC | i | i | i | i | i | nt | nt | nt | nt | nt | nt | nt
Cn1cc(S(=O)(=O)N2CCc3ccccc3C2)c(=O)n(C)c1=O | i | i | i | i | i | -3.45 | i | ? | i | i | i | i
Cc1ccc(S(=O)(=O)NC(Cc2ccccc2)C(=O)NN)cc1 (configuration not stated) | i | i | i | i | i | nt | nt | nt | nt | nt | nt | nt
O=C(NC(=S)N1CCN(C(c2ccccc2)c2ccccc2)CC1)c1ccc(S(=O)(=O)N2CCOCC2)cc1 | i | i | i | i | i | 8.7 | i | 0.024 | i | 0.013 | ? | ?
Cc1ccc(-c2nn(-c3ccccc3)cc2/C=N/NC(=O)c2ccc(Br)o2)cc1 | nt | i | nt | i | nt | 3.16 | i | 0.00663 | i | 0.0101 | i | 0.0136
COc1ccccc1N1C(=S)N=C(Nc2c(C)cccc2C)C12CCCC2 | i | i | i | i | i | 6.2 | i | 0.048 | i | 0.015 | i | 0.012
SMILES | hERG protect | Mot1-301 SUMO | KCNQ1 pot | AI-2 QS mod | KCNQ1 block | KCC2 mod | KCC2 secondary | KCC2 bumet counter | KCC2 sec2 | HEK293 Tl flux | KCC2 ouabain | HEK counter2
CN(C(=O)c1cc(-n2cnnc2)ccc1Cl)c1ccccc1 | i | i | i | i | i | i | nt | nt | nt | nt | nt | nt
Cc1ccc2c(cnn2C(=O)CCC(=O)NC2CCCCC2)c1 | i | i | i | i | i | nt | nt | nt | nt | nt | nt | nt
Cc1ccc2c(c1)C1CN(C)CCC1N2C(=S)NC(=O)c1ccc(Br)cc1 (configuration not stated) | i | nt | 22 | i | i | 133 | 0.0413 | 0.112 | ? | 0.126 | 0.0846 | 0.0352
Cc1ccc(NC(=S)N=Nc2c(O)n(C)c3ccc(S(=O)(=O)N4CCOCC4)cc23)cc1C | i | i | i | i | i | 7.43 | i | 0.0128 | i | 0.0323 | ? | 0.0178
COc1ccc(N2CCN(C(=O)CSc3nc4[nH]ncc4c(=O)n3-c3cccc4ccccc34)CC2)cc1 | i | i | i | i | i | -4.39 | i | 0.00641 | 0.0265 | i | 0.0149 | i
CS(=O)(=O)N(CC(=O)N1CCN(c2ccccc2)CC1)c1cccc(Br)c1 | i | i | i | i | i | nt | i | i | 0.023 | i | 0.015 | i
COC(=O)CCCCC(=O)C1C(=O)CC(C)(C)C(C(=O)OC)C1=O (configuration not stated) | i | i | i | i | i | i | nt | nt | nt | nt | nt | nt
Cc1csc(N(C)C(=O)CSc2nnc(COc3cccc4ccccc34)o2)n1 | i | i | i | i | i | nt | i | i | i | i | 0.015 | i

Screening results from PubChem BioAssay.
